Test results: ChEMBL document CHEMBL4152223 (Eur J Med Chem, 2018)
Values after ≈ are worked out from the molar mass of the structure shown.

How the values were obtained:
[1] = tested on: Mycobacterium tuberculosis; test: Antimycobacterial activity against Mycobacterium tuberculosis H37Rv after 14 days; format: functional; conditions: 336 h
[2] = tested on: Mycobacterium tuberculosis; test: Antimycobacterial activity against Mycobacterium tuberculosis H37Rv after 21 days; format: functional; conditions: 504 h
[3] = tested on: Mycobacterium avium; test: Antimycobacterial activity against INH/RIF/OFX resistant Mycobacterium avium 330/88 after 14 days; format: functional; conditions: 330/88, 336 h
[4] = tested on: Mycobacterium avium; test: Antimycobacterial activity against INH/RIF/OFX resistant Mycobacterium avium 330/88 after 21 days; format: functional; conditions: 330/88, 504 h
[5] = tested on: Mycobacterium kansasii; test: Antimycobacterial activity against Mycobacterium kansasii 235/80 after 7 days; format: functional; conditions: 235/80, 168 h
[6] = tested on: Mycobacterium kansasii; test: Antimycobacterial activity against Mycobacterium kansasii 235/80 after 14 days; format: functional; conditions: 235/80, 336 h
[7] = tested on: Mycobacterium kansasii; test: Antimycobacterial activity against Mycobacterium kansasii 235/80 after 21 days; format: functional; conditions: 235/80, 504 h
[8] = tested on: Mycobacterium kansasii; test: Antimycobacterial activity against Mycobacterium kansasii 6509/96 after 7 days; format: functional; conditions: 6509/96, 168 h
[9] = tested on: Mycobacterium kansasii; test: Antimycobacterial activity against Mycobacterium kansasii 6509/96 after 14 days; format: functional; conditions: 6509/96, 336 h
[10] = tested on: Mycobacterium kansasii; test: Antimycobacterial activity against Mycobacterium kansasii 6509/96 after 21 days; format: functional; conditions: 6509/96, 504 h
[11] = tested on: HepG2; test: Cytotoxicity against human HepG2 cells assessed as reduction in cell viability by MTS assay; format: cell-based
Outline: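 HepG2 human hepatocellular carcinoma cells (passage 2-4) were cultured in Eagle's MEM with 10% FBS, 1% L-glutamine and non-essential amino acids. Compounds were dissolved in DMSO and tested in triplicate at eight concentrations. Viability was read by colorimetric MTS tetrazolium reduction. Controls were 100% viability and 0% viability (10% DMSO). IC50 is the concentration reducing viability to 50% of control.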

[12] = Selectivity index, ratio of IC50 for human HepG2 cells to MIC for Mycobacterium tuberculosis H37Rv after 14 days; format: toxicity; conditions: read-out: Selectivity Index
Outline: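 SI is calculated as HepG2 IC50 divided by MIC. HepG2 cells (passage 2-4) were grown in EMEM with 10% FBS, L-glutamine and non-essential amino acids. Compounds in DMSO were tested in triplicate at eight concentrations, and viability was read by MTS tetrazolium reduction. IC50 is the concentration reducing viability to 50% of control. 10% DMSO served as the 0% viability control.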

SMILES | MIC [1] [µM] | MIC [2] [µM] | MIC [3] [µM] | MIC [4] [µM] | MIC [5] [µM] | MIC [6] [µM] | MIC [7] [µM] | MIC [8] [µM] | MIC [9] [µM] | MIC [10] [µM] | IC50 [11] [µM] | selectivity ratio at 336 h [12]
CCCCCCCCCCCCCCCCNc1nnc(-c2ccncc2)o1 | 250 (≈ 96.6 µg/mL) | 250 (≈ 96.6 µg/mL) | 250 (≈ 96.6 µg/mL) | 250 (≈ 96.6 µg/mL) | 250 (≈ 96.6 µg/mL) | 500 (≈ 193 µg/mL) | 500 (≈ 193 µg/mL) | 250 (≈ 96.6 µg/mL) | 500 (≈ 193 µg/mL) | 500 (≈ 193 µg/mL) | – | –
CCCCCCCCCCCCCNc1nnc(-c2ccncc2)o1 | 250 (≈ 86.1 µg/mL) | 250 (≈ 86.1 µg/mL) | 250 (≈ 86.1 µg/mL) | 250 (≈ 86.1 µg/mL) | 250 (≈ 86.1 µg/mL) | 250 (≈ 86.1 µg/mL) | 250 (≈ 86.1 µg/mL) | 125 (≈ 43.1 µg/mL) | 250 (≈ 86.1 µg/mL) | 250 (≈ 86.1 µg/mL) | – | –
CCCCCCCCCNc1nnc(-c2ccncc2)o1 | 62.5 (≈ 18 µg/mL) | 62.5 (≈ 18 µg/mL) | 125 (≈ 36 µg/mL) | 125 (≈ 36 µg/mL) | 125 (≈ 36 µg/mL) | 250 (≈ 72.1 µg/mL) | 250 (≈ 72.1 µg/mL) | 125 (≈ 36 µg/mL) | 250 (≈ 72.1 µg/mL) | 250 (≈ 72.1 µg/mL) | > 50 | –
CCCCCCCCCCNC(=O)NNC(=O)c1ccncc1 | 16 (≈ 5.13 µg/mL) | 32 (≈ 10.3 µg/mL) | 500 (≈ 160 µg/mL) | 500 (≈ 160 µg/mL) | 32 (≈ 10.3 µg/mL) | 62.5 (≈ 20 µg/mL) | 125 (≈ 40.1 µg/mL) | 125 (≈ 40.1 µg/mL) | 250 (≈ 80.1 µg/mL) | 250 (≈ 80.1 µg/mL) | > 250 | –
CCCCNc1nnc(-c2ccncc2)o1 | 250 (≈ 54.6 µg/mL) | 500 (≈ 109 µg/mL) | > 1000 | > 1000 | 500 (≈ 109 µg/mL) | 1000 (≈ 218 µg/mL) | 1000 (≈ 218 µg/mL) | 1000 (≈ 218 µg/mL) | 1000 (≈ 218 µg/mL) | 1000 (≈ 218 µg/mL) | – | –
CCCCCCCCCCCCCCCNc1nnc(-c2ccncc2)o1 | 125 (≈ 46.6 µg/mL) | 125 (≈ 46.6 µg/mL) | 250 (≈ 93.1 µg/mL) | 500 (≈ 186 µg/mL) | 62.5 (≈ 23.3 µg/mL) | 125 (≈ 46.6 µg/mL) | 250 (≈ 93.1 µg/mL) | 125 (≈ 46.6 µg/mL) | 250 (≈ 93.1 µg/mL) | 250 (≈ 93.1 µg/mL) | – | –
CCCCCCCNc1nnc(-c2ccncc2)o1 | 125 (≈ 32.5 µg/mL) | 125 (≈ 32.5 µg/mL) | 500 (≈ 130 µg/mL) | 500 (≈ 130 µg/mL) | 250 (≈ 65.1 µg/mL) | 500 (≈ 130 µg/mL) | 500 (≈ 130 µg/mL) | 250 (≈ 65.1 µg/mL) | 500 (≈ 130 µg/mL) | 500 (≈ 130 µg/mL) | – | –
CCCCCCCCCCCCCCCCNC(=O)NNC(=O)c1ccncc1 | 32 (≈ 12.9 µg/mL) | 62.5 (≈ 25.3 µg/mL) | 125 (≈ 50.6 µg/mL) | 125 (≈ 50.6 µg/mL) | 32 (≈ 12.9 µg/mL) | 62.5 (≈ 25.3 µg/mL) | 62.5 (≈ 25.3 µg/mL) | 32 (≈ 12.9 µg/mL) | 62.5 (≈ 25.3 µg/mL) | 62.5 (≈ 25.3 µg/mL) | > 50 | –
CCCCCNc1nnc(-c2ccncc2)o1 | 62.5 (≈ 14.5 µg/mL) | 62.5 (≈ 14.5 µg/mL) | > 1000 | > 1000 | 500 (≈ 116 µg/mL) | 1000 (≈ 232 µg/mL) | 1000 (≈ 232 µg/mL) | 500 (≈ 116 µg/mL) | 1000 (≈ 232 µg/mL) | 1000 (≈ 232 µg/mL) | – | –
CCCCCCCCCCCNc1nnc(-c2ccncc2)o1 | 32 (≈ 10.1 µg/mL) | 32 (≈ 10.1 µg/mL) | 500 (≈ 158 µg/mL) | 500 (≈ 158 µg/mL) | 8 (≈ 2.53 µg/mL) | 16 (≈ 5.06 µg/mL) | 32 (≈ 10.1 µg/mL) | 125 (≈ 39.6 µg/mL) | 125 (≈ 39.6 µg/mL) | 250 (≈ 79.1 µg/mL) | 172 | 5.4
CCCCCCCCNC(=O)NNC(=O)c1ccncc1 | 62.5 (≈ 18.3 µg/mL) | 125 (≈ 36.5 µg/mL) | 250 (≈ 73.1 µg/mL) | 250 (≈ 73.1 µg/mL) | 32 (≈ 9.36 µg/mL) | 62.5 (≈ 18.3 µg/mL) | 125 (≈ 36.5 µg/mL) | 62.5 (≈ 18.3 µg/mL) | 125 (≈ 36.5 µg/mL) | 250 (≈ 73.1 µg/mL) | > 500 | –
CCCCCCCCCCCCCCCCCCNc1nnc(-c2ccncc2)o1 | 125 (≈ 51.8 µg/mL) | 250 (≈ 104 µg/mL) | 500 (≈ 207 µg/mL) | 500 (≈ 207 µg/mL) | 250 (≈ 104 µg/mL) | 250 (≈ 104 µg/mL) | 250 (≈ 104 µg/mL) | 250 (≈ 104 µg/mL) | 500 (≈ 207 µg/mL) | 500 (≈ 207 µg/mL) | – | –
CCCCCCCCCCCCCCCCCCNC(=O)NNC(=O)c1ccncc1 | 250 (≈ 108 µg/mL) | 250 (≈ 108 µg/mL) | 250 (≈ 108 µg/mL) | 250 (≈ 108 µg/mL) | 250 (≈ 108 µg/mL) | 250 (≈ 108 µg/mL) | 250 (≈ 108 µg/mL) | 250 (≈ 108 µg/mL) | 250 (≈ 108 µg/mL) | 250 (≈ 108 µg/mL) | > 50 | –
CCCCCCCNC(=O)NNC(=O)c1ccncc1 | 32 (≈ 8.91 µg/mL) | 62.5 (≈ 17.4 µg/mL) | 250 (≈ 69.6 µg/mL) | 250 (≈ 69.6 µg/mL) | 62.5 (≈ 17.4 µg/mL) | 125 (≈ 34.8 µg/mL) | 125 (≈ 34.8 µg/mL) | 125 (≈ 34.8 µg/mL) | 250 (≈ 69.6 µg/mL) | 250 (≈ 69.6 µg/mL) | > 500 | –
CCCCCCCCCCCNC(=O)NNC(=O)c1ccncc1 | 32 (≈ 10.7 µg/mL) | 62.5 (≈ 20.9 µg/mL) | 125 (≈ 41.8 µg/mL) | 125 (≈ 41.8 µg/mL) | 16 (≈ 5.35 µg/mL) | 32 (≈ 10.7 µg/mL) | 62.5 (≈ 20.9 µg/mL) | 62.5 (≈ 20.9 µg/mL) | 125 (≈ 41.8 µg/mL) | 125 (≈ 41.8 µg/mL) | > 50 | –
